In data set [1] the test system is KB. Put plainly: Antiviral activity against Rhinovirus type 13 infected in human KB cells assessed as inhibition of virus-induced cytopathic effect at 1 to 1000 ug/ml after 72 hrs. It counts as functional, cell-based. Conditions: Human rhinovirus A13. Put shortly:
(§1)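 KB cell monolayers (24 h old) infected with 320 cell culture 50% infectious doses/mL of virus; compound added 15 min after infection at 1000 to 1 μg/mL. Plates incubated 72 h at 37 °C and scored for inhibition of viral CPE. Activity was expressed as a virus rating that accounts for cytotoxicity and CPE in treated versus untreated cells. VR 0.5 or above was taken as definite activity.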

A further data set deals with Human alphaherpesvirus 1. Kind of data set: Antiviral activity against HSV1 infected in human KB cells assessed as inhibition of virus-induced cytopathic effect at 1 to 1000 ug/ml after 72 hrs. Format: functional, organism-based. Put shortly:
as §1

Data set [2] has as its system KB. Kind of data set: Antiviral activity against Adenovirus type 3 infected in human KB cells assessed as inhibition of virus-induced cytopathic effect at 1 to 1000 ug/ml after 72 hrs. Conditions: Human adenovirus 3. It counts as functional, cell-based. Put shortly: as §1
On the technique in general: Cytopathic effects are the visible damage that an infection or toxin causes in cultured cells.

For a further data set, the system named is Human respirovirus 3. Put plainly: Antiviral activity against Parainfluenza virus type 3 infected in human KB cells assessed as inhibition of virus-induced cytopathic effect at 1 to 1000 ug/ml after 72 hrs. It counts as functional, organism-based. The method in brief: as §1
In the next data set the test system is Vaccinia virus. Kind of data set: Antiviral activity against Vaccinia virus infected in human KB cells assessed as inhibition of virus-induced cytopathic effect at 1 to 1000 ug/ml after 72 hrs. Conditions: Orthopoxvirus vaccinia. Format: functional, organism-based.
Data set [3] can be described thus: Toxicity in Swiss mouse. It counts as organism-based. Conditions: in vivo.
For data set [4], the system named is Influenza A virus. Kind of data set: Antiviral activity against Influenza A2 virus Japan 305 infected in Swiss mouse assessed as mean survival time at 75 mg/kg/day, po bid administered for 9 days (reference value: 9 days). Format: functional.
In data set [5] the test system is Mus musculus. Kind of data set: Toxicity in Swiss mouse infected with Influenza B virus Lee assessed as survival at 75 mg/kg/day, ip bid administered for 9 days started at 4 hrs prior to infection. Format: organism-based. Also on record: route intraperitoneal. Conditions: in vivo.
For data set [6], the system named is Influenza B virus. Put plainly: Antiviral activity against Influenza B virus Lee infected in Swiss mouse assessed as mean survival time at 75 mg/kg/day, ip bid administered for 9 days (reference value: 11.2 days). Format: functional. Conditions: route intraperitoneal. The method in brief:
(§2)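 Swiss mice, 14-16 g, given virus intranasally at a dose lethal to 95%. Dosed intraperitoneally twice daily for 9 days, starting 4 h before infection; controls got saline. Survivors counted on day 21 postinfection; survival compared by χ² analysis. Mean survival time is from animals dying on or before day 21 and was compared by t test.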

The test system of data set [7] is Mus musculus. Kind of data set: Toxicity in Swiss mouse infected with Murine hepatitis virus Friend-Braunsteiner assessed as survival at 18.8 mg/kg/day, ip bid administered for 8 days started at 2 hrs prior to infection. Also on record: route intraperitoneal. Conditions: in vivo. It counts as organism-based.
In data set [8] the test system is Murine hepatitis virus. Put plainly: Antiviral activity against Murine hepatitis virus Friend-Braunsteiner infected in Swiss mouse assessed as mean survival time at 37.5 mg/kg/day, ip bid administered for 8 days (reference value: 5.2 days). Conditions: route intraperitoneal. It counts as functional. The method in brief: (§3)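 Swiss mice, 16-18 g, inoculated ip with a 95% lethal dose of virus. Dosed ip twice daily for 8 days, beginning 2 h before inoculation, at 18.8, 37.5 or 75 mg/kg/day; controls got saline. Survivors counted on day 21; survival compared by χ² analysis. Mean survival time is from deaths on or before day 21, compared by t test.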

In data set [9] the test system is Influenza A virus. Put plainly: Antiviral activity against Influenza A2 virus Japan 305 infected in Swiss mouse assessed as survival at 75 mg/kg/day, po bid administered for 9 days relative to control. Format: functional, organism-based.
Data set [10] deals with Murine hepatitis virus. Kind of data set: Antiviral activity against Murine hepatitis virus Friend-Braunsteiner infected in Swiss mouse assessed as mean survival time at 75 mg/kg/day, ip bid administered for 8 days (reference value: 5.2 days). Format: functional. Conditions: route intraperitoneal. The method in brief:
as §3

Data set [11] concerns Mus musculus. Put plainly: Toxicity in Swiss mouse infected with Murine hepatitis virus Friend-Braunsteiner assessed as survival at 75 mg/kg/day, ip bid administered for 8 days started at 2 hrs prior to infection. Also noted: route intraperitoneal. It counts as organism-based. Conditions: in vivo.
Data set [12] deals with Murine hepatitis virus. Kind of data set: Antiviral activity against Murine hepatitis virus Friend-Braunsteiner infected in Swiss mouse assessed as survival at 18.8 to 75 mg/kg/day, ip bid administered for 8 days relative to control. It counts as functional, organism-based. Put shortly: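 Swiss mice of 16-18 g were inoculated ip with a 95% lethal dose of virus. Treatment was given ip twice daily for 8 days, starting 2 h before inoculation, at 75, 37.5 or 18.8 mg/kg/day; placebo controls received saline. Survivors were counted on day 21 postinfection and compared by χ² analysis. Mean survival time covered animals dying by day 21 and was compared by t test. Uninfected toxicity controls were included.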

For data set [13], the system named is Murine hepatitis virus. Kind of data set: Antiviral activity against Murine hepatitis virus Friend-Braunsteiner infected in ip dosed Swiss mouse assessed as most effective dose administered bid for 8 days. Format: functional. The method in brief:
as §3

In data set [14] the test system is Mus musculus. Put plainly: Toxicity in Swiss mouse infected with Influenza A2 virus Japan 305 assessed as survival at 75 mg/kg/day, po bid administered for 9 days started at 4 hrs prior to infection. It counts as organism-based. Also on record: route oral. Conditions: in vivo.
The subject of data set [15] is Influenza B virus. Kind of data set: Antiviral activity against Influenza B virus Lee infected in Swiss mouse assessed as survival at 75 mg/kg/day, ip bid administered for 9 days relative to control. Format: functional, organism-based. Put shortly:
as §2

The test system of data set [16] is Murine hepatitis virus. Kind of data set: Antiviral activity against Murine hepatitis virus Friend-Braunsteiner infected in Swiss mouse assessed as mean survival time at 18.8 mg/kg/day, ip bid administered for 8 days (reference value: 5.2 days). It counts as functional. Conditions: route intraperitoneal. Put shortly: as §3
The subject of data set [17] is Mus musculus. Kind of data set: Toxicity in Swiss mouse infected with Murine hepatitis virus Friend-Braunsteiner assessed as survival at 37.5 mg/kg/day, ip bid administered for 8 days started at 2 hrs prior to infection. Also noted: route intraperitoneal. Conditions: in vivo. It counts as organism-based.

Active and inactive are the calls of the source. No cut-off for these calls is given here.

With `NC(=O)c1ncn([C@@H]2O[C@H](CO)[C@@H](O)[C@H]2O)n1`, the outcome in the data set on KB [1], with Human alphaherpesvirus 1, with KB [2], with Human respirovirus 3 and in the data set with Vaccinia virus was Active.
As to `NC(=O)c1ncn([C@@H]2O[C@@H]3COP(=O)(O)O[C@H]3[C@H]2O)n1`, the outcome in the data set with KB [1], in the data set with Human alphaherpesvirus 1, in the data set with Human respirovirus 3 and in the data set on Vaccinia virus was Active. Also, in the data set with KB [2], the result was inactive.
Take `NC(=O)c1ncn([C@@H]2O[C@H](COP(=O)(O)OP(=O)(O)O)[C@@H](O)[C@H]2O)n1`: the result with KB [1], in the data set with Human alphaherpesvirus 1, with Human respirovirus 3 and in the data set with Vaccinia virus was Active. For the same compound, in the data set on KB [2], the outcome was inactive.
Compound `NC(=O)c1ncn([C@@H]2O[C@H](COP(=O)([O-])[O-])[C@@H](O)[C@H]2O)n1.[Li+].[Li+]` gave an MTD in [3] of 150 mg/kg/day. Further, the MSD with Influenza A virus [4] was 7.6 days; in the data set on Influenza B virus [6], 13.3 days; in the data set with Murine hepatitis virus [8], 6 days; in the data set with Murine hepatitis virus [10], 6.1 days; in the data set on Murine hepatitis virus [16], 5.3 days. Further, the Activity entry with Mus musculus [5] is given as “Non-toxic”; in the data set with Mus musculus [7], “Non-toxic”; in the data set on Mus musculus [11], “Non-toxic”; with Murine hepatitis virus [13], 37.5 mg/kg/day; in the data set with Mus musculus [14], “Non-toxic”; in the data set with Mus musculus [17], “Non-toxic”. Also, the result with KB [1], in the data set with Human alphaherpesvirus 1, in the data set with Influenza A virus [9], in the data set on Human respirovirus 3, in the data set on Vaccinia virus and in the data set on Murine hepatitis virus [12] was Active. Besides, the result in the data set with Influenza B virus [15] was Active. The result in the data set on KB [2] was inactive.
Regarding `NC(=O)c1ncn([C@@H]2O[C@H](COP(=O)(O)OP(=O)(O)OP(=O)(O)O)[C@@H](O)[C@H]2O)n1`, the result in the data set on KB [1], in the data set on Human alphaherpesvirus 1, with Human respirovirus 3 and in the data set with Vaccinia virus was Active. For the same compound, the result in the data set with KB [2] was inactive.
`NC(=O)c1ncn([C@@H]2O[C@H](CO)[C@H]3OP(=O)(O)O[C@H]32)n1`: the result in the data set on KB [1], in the data set with Human alphaherpesvirus 1, in the data set on Human respirovirus 3 and in the data set on Vaccinia virus was Active. Moreover, the outcome in the data set with KB [2] was inactive.

Values taken from ChEMBL document CHEMBL3244032, “Synthesis and antiviral acticity of some phosphates of the broad-spectrum antiviral nucleoside, 1-beta-D-ribofuranosyl-1,2,4-triazole-3-carboxamide (ribavirin)” (J Med Chem, 1978).
